# Test results: ChEMBL document CHEMBL4414551, “Design, Synthesis, and Biological Evaluation of Substituted 4,6-Dihydrospiro[[1,2,3]triazolo[4,5-b]pyridine-7,3'-indoline]-2',5(3H)-dione Analogues as Potent NS4B Inhibitors for the Treatment of Dengue Virus Infection” (J Med Chem, 2019)
# Calls of active or inactive are those of the source. The calls are words filed in the database; no cut-off is given here.
# Key:
# [1] = test system: dengue virus type 2; experiment: Antiviral activity against Dengue virus 2 NGC infected in human HuH7 replicon cells expressing Renilla luciferase and neomycin-resistance genes assessed as reduction in viral replication incubated for 48 hrs by luciferase reporter replicon-based assay; type: functional, organism-based; conditions: Huh-7, 48 h
# How it was run: (§1)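 Huh7 cells stably carrying a Renilla luciferase/neomycin-resistance replicon (DENV-1 WestPac, DENV-2 NGC, DENV-3 D3MY05-34640 or DENV-4 D4MY01-22713). Cells seeded at 10k per well and incubated overnight at 37 °C, 5% CO2. Then exposed to 2-fold serial compound dilutions for 48 h, in duplicate. Luciferase read with a live-cell substrate. EC50 from four-parameter logistic fit.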
# [2] = Cytotoxicity in human HuH7 replicon cells infected with Dengue virus 2 NGC assessed as reduction in cell viability incubated for 48 hrs by Cell-titer-Glo reagent based assay; parameters: species or system Huh-7
# How it was run: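 Huh7 cells or Huh7 replicon cells plated, then held at 37 °C with 5% CO₂ overnight. Exposed to 2-fold serial compound dilutions for 48 h, in duplicate. Viability read with CellTiter-Glo and normalized to 0.45% DMSO wells set at 100%. CC50 from four-parameter logistic fit.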
# [3] = test system: dengue virus type 2; experiment: Inhibition of NS4B in Dengue virus 2 NGC infected in human HuH7 replicon cells lysates at 10 ujM incubated for 48 hrs by SDS-PAGE based pull down assay; type: subcellular; conditions: Lysate
# How it was run: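 Huh7 cells, 4×10⁶ per T-75, infected next day with DENV-2 NGC at MOI 2.0 with 10 µM biotinylated probe, or 0.25% DMSO, for 48 h at 37 °C. Lysis in 20 mM Tris-HCl pH 7.5, 100 mM NaCl, 0.5% DDM with protease inhibitors. Lysate spiked with compound to 100 µM final, then streptavidin magnetic beads at 4 °C overnight. Bead eluates resolved on 12% SDS-PAGE; NS4B detected by anti-NS4B monoclonal Western blot.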
# [4] = test system: dengue virus type 3; experiment: Antiviral activity against Dengue virus 3 D3MY05-34640 infected in human HuH7 replicon cells expressing Renilla luciferase and neomycin-resistance genes assessed as reduction in viral replication incubated for 48 hrs by luciferase reporter replicon-based assay; type: functional, organism-based; conditions: D3MY05-34640, Huh-7, 48 h; how it was run: as §1
# [5] = test system: dengue virus type 4; experiment: Antiviral activity against Dengue virus 4 D4MY01-22713 infected in human HuH7 replicon cells expressing Renilla luciferase and neomycin-resistance genes assessed as reduction in viral replication up to 10 uM incubated for 48 hrs by luciferase reporter replicon-based assay; type: functional, organism-based; how it was run: as §1
# [6] = test system: dengue virus type 1; experiment: Antiviral activity against Dengue virus 1 WestPac infected in human HuH7 replicon cells expressing Renilla luciferase and neomycin-resistance genes assessed as reduction in viral replication up to 10 uM incubated for 48 hrs by luciferase reporter replicon-based assay; type: functional, organism-based; how it was run: as §1
# [7] = test system: dengue virus type 4; experiment: Antiviral activity against Dengue virus 4 D4MY01-22713 infected in human HuH7 replicon cells expressing Renilla luciferase and neomycin-resistance genes assessed as reduction in viral replication incubated for 48 hrs by luciferase reporter replicon-based assay; type: functional, organism-based; conditions: D4MY01-22713, Huh-7, 48 h; how it was run: as §1
# [8] = test system: dengue virus type 1; experiment: Antiviral activity against Dengue virus 1 WestPac infected in human HuH7 replicon cells expressing Renilla luciferase and neomycin-resistance genes assessed as reduction in viral replication incubated for 48 hrs by luciferase reporter replicon-based assay; type: functional, organism-based; conditions: Huh-7, 48 h; how it was run: as §1
# [9] = test system: dengue virus type 2; experiment: (§2) Resistance index, ratio of EC50 for antiviral activity against NS4B V63M mutant containing Dengue virus 2 isolate P12-IV infected in human HuH7 cells using viral isolates selected by serial passaging in presence of test compound incubated for 3 days by viral reduction assay to EC50 for antiviral activity against Dengue virus 2 isolate P0 infected in human HuH7 cells incubated for 3 days by viral reduction assay; type: functional
# [10] = test system: dengue virus type 2; experiment: as §2, with “activity against NS3 T606A mutant and NS4B V63L” for “activity against NS4B V63M”, “and NS4B V63L mutant containing” for “against NS4B V63M mutant containing”, “2 isolate P12-VI infected in” for “2 isolate P12-IV infected in”; type: functional
# [11] = test system: dengue virus type 2; experiment: Antiviral activity against NS3 T606A mutant containing Dengue virus 2 isolate P12-II infected in human HuH7 cells using viral isolates selected by serial passaging in presence of DMSO incubated for 3 days by viral reduction assay; type: functional, organism-based; conditions: Huh-7, 72 h
# [12] = test system: dengue virus type 2; experiment: (§3) Resistance index, ratio of EC50 for antiviral activity against NS3 T606A mutant containing Dengue virus 2 isolate P12-II infected in human HuH7 cells using viral isolates selected by serial passaging in presence of DMSO incubated for 3 days by viral reduction assay to EC50 for antiviral activity against Dengue virus 2 isolate P0 infected in human HuH7 cells incubated for 3 days by viral reduction assay; type: functional
# [13] = test system: dengue virus type 2; experiment: Antiviral activity against NS3 T606A mutant and NS4B V63L mutant containing Dengue virus 2 isolate P12-VI infected in human HuH7 cells using viral isolates selected by serial passaging in presence of test compound incubated for 3 days by viral reduction assay; type: functional, organism-based; conditions: Huh-7, 72 h
# [14] = test system: dengue virus type 2; experiment: as §3, with “P12-I” for “P12-II”; type: functional
# [15] = test system: dengue virus type 2; experiment: as §2, with “V63M and P104S” for “V63M”, “P12-V” for “P12-IV”; type: functional
# [16] = test system: dengue virus type 2; experiment: Antiviral activity against NS4B V63M mutant containing Dengue virus 2 isolate P12-IV infected in human HuH7 cells using viral isolates selected by serial passaging in presence of test compound incubated for 3 days by viral reduction assay; type: functional, organism-based; conditions: Huh-7, 72 h
# [17] = test system: dengue virus type 2; experiment: Antiviral activity against Dengue virus 2 isolate P0 infected in human HuH7 cells incubated for 3 days by viral reduction assay; type: functional, organism-based; conditions: isolate P0, Huh-7, 72 h
# [18] = test system: dengue virus type 2; experiment: Antiviral activity against NS4B V63M and P104S mutant containing Dengue virus 2 isolate P12-V infected in human HuH7 cells using viral isolates selected by serial passaging in presence of test compound incubated for 3 days by viral reduction assay; type: functional, organism-based; conditions: Huh-7, 72 h
# [19] = test system: dengue virus type 2; experiment: Antiviral activity against NS3 T606A mutant containing Dengue virus 2 isolate P12-I infected in human HuH7 cells using viral isolates selected by serial passaging in presence of DMSO incubated for 3 days by viral reduction assay; type: functional, organism-based; conditions: Huh-7, 72 h
# [20] = test system: dengue virus type 2; experiment: Antiviral activity against NS3 T606A mutant and NS4B V63M mutant containing Dengue virus 2 isolate P12-III infected in human HuH7 cells using viral isolates selected by serial passaging in presence of test compound incubated for 3 days by viral reduction assay; type: functional, organism-based; conditions: Huh-7, 72 h
# [21] = test system: dengue virus type 2; experiment: as §2, with “activity against NS3 T606A mutant and NS4B V63M” for “activity against NS4B V63M”, “2 isolate P12-III infected in” for “2 isolate P12-IV infected in”; type: functional
SMILES,EC50 [1] [nM],CC50 at 48 h [2] [nM],EC50 [4] [nM],EC50 [7] [nM],EC50 [8] [nM],other results
C[C@@H](c1ccc(Cl)cc1)n1nnc2c1NC(=O)C[C@@]21C(=O)N(CCOC(=O)CCCCCCCNC(=O)CCCC[C@@H]2SC[C@@H]3NC(=O)N[C@@H]32)c2ccc(Cl)cc21,> 5000,> 10000,> 5000,–,–,inhibition [3]: inactive
C[C@@H](c1ccc(Cl)cc1)n1nnc2c1NC(=O)C[C@]21C(=O)N(CCOC(=O)CCCCCCCNC(=O)CCCC[C@@H]2SC[C@@H]3NC(=O)N[C@@H]32)c2ccc(Cl)cc21,41.4,> 10000,16.7,–,–,inhibition [3]: Active; Activity [5]: inactive; Activity [6]: inactive
C[C@@H](c1ccc(Cl)cc1)n1nnc2c1NC(=O)C[C@]21C(=O)N(CCCN2CCCCC2)c2ccc(Cl)cc21,130,> 10000,12,> 5000,> 5000,–
C[C@@H](c1ccc(Cl)cc1)n1nnc2c1NC(=O)C[C@]21C(=O)N(CCCCCCN(C)C)c2ccc(Cl)cc21,900,> 10000,66,> 5000,1500,–
C[C@@H](c1ccc(Cl)cc1)n1nnc2c1NC(=O)C[C@]21C(=O)N(Cc2cc(C(C)(C)C)cc(C(C)(C)C)c2)c2ccc(Cl)cc21,> 10000,> 10000,5900,4900,4600,–
CCN1C(=O)[C@]2(CC(=O)Nc3c2nnn3[C@@H](C)c2ccc(Cl)cc2)c2cc(Cl)ccc21,24,> 10000,6,> 5000,2500,–
CCCN1C(=O)[C@]2(CC(=O)Nc3c2nnn3[C@@H](C)c2ccc(Cl)cc2)c2cc(Cl)ccc21,71,> 10000,10,> 5000,1900,–
C[C@@H](c1ccc(Cl)cc1)n1nnc2c1NC(=O)C[C@]21C(=O)N(Cc2ccncc2)c2ccc(Cl)cc21,72,> 10000,25,> 5000,> 5000,–
C[C@@H](c1ccc(Cl)cc1)n1nnc2c1N(C)C(=O)C(C)(C)[C@]21C(=O)N(C)c2ccc(Cl)cc21,> 5000,> 10000,> 5000,> 5000,> 5000,–
C[C@@H](c1ccc(Cl)cc1)n1nnc2c1NC(=O)C[C@]21C(=O)N(CCN2CCOCC2)c2ccc(Cl)cc21,75,> 10000,17,> 5000,> 5000,–
CNCCN1C(=O)[C@]2(CC(=O)Nc3c2nnn3[C@@H](C)c2ccc(Cl)cc2)c2cc(Cl)ccc21,120,> 10000,22,> 5000,> 5000,–
CC(C)N1C(=O)C[C@]2(C(=O)Nc3ccc(Cl)cc32)c2nnn([C@@H](C)c3ccc(Cl)cc3)c21,860,> 10000,310,4400,2100,–
COCCCN1C(=O)C[C@]2(C(=O)Nc3ccc(Cl)cc32)c2nnn([C@@H](C)c3ccc(Cl)cc3)c21,8700,> 10000,910,> 10000,> 10000,–
C[C@@H](c1ccc(Cl)cc1)n1nnc2c1NC(=O)C[C@]21C(=O)N(CCO)c2ccc(Cl)cc21,37,> 10000,10,> 5000,> 5000,–
C#CCN1C(=O)[C@]2(CC(=O)Nc3c2nnn3[C@@H](C)c2ccc(Cl)cc2)c2cc(Cl)ccc21,69,> 10000,3,> 5000,> 5000,–
C[C@@H](c1ccc(Cl)cc1)n1nnc2c1NC(=O)C[C@]21C(=O)N(CCN(C)C)c2ccc(Cl)cc21,25,> 10000,2,> 5000,> 5000,Ratio EC50 [9]: >100; Ratio EC50 [10]: >100; EC50 [11]: 56 nM; Ratio EC50 [12]: 0.93; EC50 [13]: > 6000 nM; Ratio EC50 [14]: 0.8; Ratio EC50 [15]: >100; EC50 [16]: > 6000 nM; EC50 [17]: 60 nM; EC50 [18]: > 6000 nM; EC50 [19]: 48 nM; EC50 [20]: > 6000 nM; Ratio EC50 [21]: >100
COC(=O)CN1C(=O)C[C@]2(C(=O)Nc3ccc(Cl)cc32)c2nnn([C@@H](C)c3ccc(Cl)cc3)c21,> 10000,> 10000,2700,> 10000,> 10000,–
CCOC(CN1C(=O)[C@]2(CC(=O)Nc3c2nnn3[C@@H](C)c2ccc(Cl)cc2)c2cc(Cl)ccc21)OCC,290,> 10000,76,> 5000,> 5000,–
Cc1ccc(CN2C(=O)[C@]3(CC(=O)Nc4c3nnn4[C@@H](C)c3ccc(Cl)cc3)c3cc(Cl)ccc32)cn1,150,> 10000,11,> 5000,> 5000,–
C[C@@H](c1ccc(Cl)cc1)n1nnc2c1NC(=O)C[C@]21C(=O)N(Cc2cccnc2)c2ccc(Cl)cc21,29,> 10000,21,> 5000,3200,–
C[C@@H](c1ccc(Cl)cc1)n1nnc2c1NC(=O)C[C@]21C(=O)N(CCCBr)c2ccc(Cl)cc21,250,> 10000,76,3200,2400,–
COC(=O)CN1C(=O)[C@]2(CC(=O)Nc3c2nnn3[C@@H](C)c2ccc(Cl)cc2)c2cc(Cl)ccc21,77,> 10000,11,> 5000,> 5000,–
C[C@@H](c1ccc(Cl)cc1)n1nnc2c1NC(=O)C[C@]21C(=O)N(CCCN(C)C)c2ccc(Cl)cc21,25,> 10000,1,> 5000,> 5000,–
